B1: NELF-E aptamer (parent)
chain: CCCAACGACUGCCGAGCGAGAUUACGCUUGAGCGCCCCACUGAGGAUGCCCACGGGCGAUUGGGGCACGG

Variants of: B1
Assay: HiTS-RAP
Settings: with NELF-E (Drosophila)
Outline: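 Aptamer DNA templates carrying a T7 promoter and ter site were sequenced on an Illumina GAIIx flowcell, then transcribed in situ by T7 RNA polymerase and halted by GST-Tus (30 minutes, 37°C). Clusters were imaged after 30-minute room-temperature equilibration with NELF-E-mOrange at 0.064 to 1000 nM in HEPES binding buffer, and only the first binding curve was used. Intensities were normalised to sequencing intensity and averaged per sequence. Kd came from weighted Hill fits, keeping fits with variance below 1,000,000.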
Variant U23G A52U has a Kd of 17.6 nM.
Work on U41G A59G yielded a Kd of 35.1 nM.
In the case of C33U A39U, the Kd is reported as 26.9 nM.
Variant A24G C53G has a Kd of 7.46 nM.
A4G C66U was tested, and the Kd was 5.13 nM.
C6G G30U showed a Kd of 6.84 nM.
With C9G A52U the Kd was 14.9 nM.
C9G A52G gave a Kd of 4.79 nM.
Work on C13G G56A yielded a Kd of 6.97 nM.
A39U A67U showed a Kd of 55 nM.
U22G G54A gave a Kd of 12.1 nM.
In the case of U29C C66U, the Kd is reported as 5.81 nM.
With U23G A31U the Kd was 6.53 nM.
U10G C51A was tested, and the Kd was 9.77 nM.
A31U C53U was tested, and the Kd was 3.69 nM.
In the case of C12G U22G, the Kd is reported as 5.79 nM.
A15G A21G gave a Kd of 5.12 nM.
Variant G14U A67U has a Kd of 6.23 nM.
G7U C66U showed a Kd of 6.12 nM.
In the case of G7U G34U, the Kd is reported as 7.8 nM.
For A5G A19G, the Kd was 5.88 nM.
In the case of A8U U10A, the Kd is reported as 6.91 nM.
G16A gave a Kd of 5.27 nM.
In the case of U29G G64U, the Kd is reported as 6.21 nM.
With C9G U29C the Kd was 6.28 nM.
For A5U G63A, the Kd was 9.5 nM.
Work on C13G C37G yielded a Kd of 6.46 nM.
With U22G U60C the Kd was 10.8 nM.
Variant A15U U29G has a Kd of 6.83 nM.
Work on G7A U23G yielded a Kd of 5.95 nM.
With C13U A31G the Kd was 5.17 nM.
Variant U23G U28C has a Kd of 9 nM.
For A5U C53U, the Kd was 4.46 nM.
U10A U29G was tested, and the Kd was 5.61 nM.
Work on C6G C12A yielded a Kd of 6.77 nM.
Work on A4G G11U yielded a Kd of 6.46 nM.
In the case of A5G G18A, the Kd is reported as 5.15 nM.
A24G C51U showed a Kd of 8.86 nM.
U29G U60A showed a Kd of 13.2 nM.
For A24G A39U, the Kd was 29.5 nM.
Variant A5U A39G has a Kd of 8.51 nM.
In the case of A5U A39U, the Kd is reported as 29.7 nM.
For C13G G30A, the Kd was 4.93 nM.
For A39G G54A, the Kd was 23.3 nM.
Work on G7A C12G yielded a Kd of 6.93 nM.
G48A gave a Kd of 9.57 nM.
Work on U10A C53U yielded a Kd of 5.03 nM.
C37U showed a Kd of 11.1 nM.
Work on C27G yielded a Kd of 5.01 nM.
A5G C51U gave a Kd of 7.39 nM.
In the case of A5U U22G, the Kd is reported as 6.13 nM.
A5G U22G showed a Kd of 5.89 nM.
C25G U41G was tested, and the Kd was 6.42 nM.
G20A U29G gave a Kd of 4.98 nM.
A8G U22G gave a Kd of 5.75 nM.
Work on C6G U41A yielded a Kd of 103 nM.
With C9G G34A the Kd was 9.14 nM.
Variant C13U U22G has a Kd of 5.14 nM.
Work on A31G G32A yielded a Kd of 5.29 nM.
Work on G11A C12G yielded a Kd of 7.18 nM.
Variant A8U G11U has a Kd of 6.61 nM.
A8G A43G gave a Kd of 23.7 nM.
G14U G56U showed a Kd of 7.18 nM.
G11U A19G was tested, and the Kd was 6.05 nM.
G20A U22G was tested, and the Kd was 5.27 nM.
With A4G C27U the Kd was 4.47 nM.
Variant A5G U47G has a Kd of 7.6 nM.
With A24G G55A the Kd was 11.1 nM.
For G11U A31U, the Kd was 6.12 nM.
Work on A4U A46G yielded a Kd of 58.7 nM.
In the case of A8U C36U, the Kd is reported as 8.33 nM.
Variant A4U G26U has a Kd of 4.31 nM.
G64A gave a Kd of 7.74 nM.
G11U A15G showed a Kd of 6.22 nM.
C6U A31G showed a Kd of 8.72 nM.
With G44U the Kd was 7.32 nM.
For A4G G64U, the Kd was 7.6 nM.
Variant A5U C6A has a Kd of 7.45 nM.
In the case of A24G A67G, the Kd is reported as 6.13 nM.
Work on C6G A43U yielded a Kd of 87.2 nM.
A4U C13U was tested, and the Kd was 5.19 nM.
A4U C13G gave a Kd of 5.84 nM.
With G20U U22G the Kd was 6.52 nM.
Work on A24G yielded a Kd of 5.47 nM.
A19G G55U gave a Kd of 10.6 nM.
Variant G7C G11U has a Kd of 7.68 nM.
U29G G62U gave a Kd of 8.12 nM.
G16U U41G gave a Kd of 6.39 nM.
In the case of C9A U22G, the Kd is reported as 3.88 nM.
A5U A19G showed a Kd of 7.47 nM.
With A5G U23A the Kd was 5.47 nM.
In the case of C13G U60C, the Kd is reported as 8.4 nM.
A24G U29G gave a Kd of 5.84 nM.
C17G G34A was tested, and the Kd was 8.48 nM.
With C6G U10C the Kd was 5.34 nM.
G55C gave a Kd of 7.14 nM.
U22G C27G was tested, and the Kd was 8.09 nM.
U23G G32A was tested, and the Kd was 5.52 nM.
U60A was tested, and the Kd was 9.5 nM.
With C13G U28C the Kd was 8.82 nM.
G63U G65U gave a Kd of 5.32 nM.
G30U gave a Kd of 5.41 nM.
Work on G30A yielded a Kd of 4.41 nM.
For C12U A19G, the Kd was 5.36 nM.
With U41G G63U the Kd was 11.8 nM.
With A5G G14U the Kd was 6.38 nM.
C12G G55U showed a Kd of 8.9 nM.
Work on A4G G30A yielded a Kd of 4.89 nM.
U10G G34A was tested, and the Kd was 6.95 nM.
U10G G34U showed a Kd of 5.54 nM.
U10G C37U was tested, and the Kd was 12.2 nM.
U10G C37A showed a Kd of 14.8 nM.
A8U U28C showed a Kd of 8.73 nM.
For A21G U23G, the Kd was 6.71 nM.
With U10C G14U the Kd was 4.95 nM.
Variant A8U A43G has a Kd of 25.7 nM.
A5G A46U showed a Kd of 90.8 nM.
With C17G U22G the Kd was 4.82 nM.
A8G G55U showed a Kd of 7.12 nM.
For C12G C33U, the Kd was 6 nM.
For G7U C17G, the Kd was 6.28 nM.
For U10G C17U, the Kd was 4.88 nM.
With C49G the Kd was 9.21 nM.
Variant C6U U23G has a Kd of 6.14 nM.
Variant C6A A24G has a Kd of 7.36 nM.
C2U was tested, and the Kd was 5.27 nM.
C17G C25U showed a Kd of 5.39 nM.
Work on C6A U22G yielded a Kd of 7.16 nM.
A5G A21G gave a Kd of 5.66 nM.
For A24G G30A, the Kd was 5.17 nM.
With G58C the Kd was 65.3 nM.
Work on C3G yielded a Kd of 5.16 nM.
Variant C3A has a Kd of 5.8 nM.
In the case of C12G G14A, the Kd is reported as 5.91 nM.
For U23G A46G, the Kd was 59.5 nM.
For G14U A39U, the Kd was 32.5 nM.
G14U G55A showed a Kd of 7.48 nM.
Work on U10A G16U yielded a Kd of 5.86 nM.
G20U U28C was tested, and the Kd was 9.17 nM.
With C13U C57U the Kd was 4.06 nM.
C13U A39U gave a Kd of 20.4 nM.
G7U A31U gave a Kd of 5.33 nM.
A5C U22G gave a Kd of 6.87 nM.
With C25G G26C the Kd was 6 nM.
Variant C13G U61G has a Kd of 7.74 nM.
With C13G U22C the Kd was 4.85 nM.
Variant A39U G48A has a Kd of 49 nM.
U41G G65U showed a Kd of 6 nM.
With U10G C13G the Kd was 4.78 nM.
In the case of A8G C66U, the Kd is reported as 5.01 nM.
Variant G11U G34A has a Kd of 6.7 nM.
G11U U47G gave a Kd of 7.92 nM.
With G20A the Kd was 5.25 nM.
G20U gave a Kd of 6.04 nM.
With A24G G64C the Kd was 5.75 nM.
A46G G54A gave a Kd of 129 nM.
C9G G42A showed a Kd of 56.8 nM.
In the case of C6G G48A, the Kd is reported as 11.6 nM.
For U28C A52U, the Kd was 32.7 nM.
U22G C35U was tested, and the Kd was 11.6 nM.
For A8G G18U, the Kd was 7.18 nM.
A19G G63A gave a Kd of 19.1 nM.
C9G U61A gave a Kd of 35.2 nM.
For C6G C38U, the Kd was 10.4 nM.
C12G C57U showed a Kd of 6.51 nM.
A5G U29C showed a Kd of 6.65 nM.
Variant A8U has a Kd of 5.54 nM.

Source: the RNAGym collection of RNA variant scans (doi:10.1038/nmeth.2970)
